The values below come from the EternaBench riboswitch data.

This data set concerns MS2 coat protein. The experiment in a line: apparent Kd, MS2 coat protein; higher = weaker binding; RNA-MaP array; FMN 200 µM where present. The essentials: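 Apparent Kd: the median of filtered binding-curve fits from single clusters. Designs were transcribed on Illumina sequencing-chip clusters by stalled E. coli RNA polymerase and titrated with SNAP-549-labelled MS2 coat protein from 0.7 or 1.5 nM, doubling to 3 µM, in 100 mM Tris-HCl pH 7.5, 80 mM KCl, 4 mM MgCl2, BSA, DTT, yeast tRNA and Tween-20. Each series ran without and then with constant ligand, and green signal was normalised to red-channel RNA signal and control-cluster median Fmax.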

Setting [1] is: designed as: OFF switch for flavin mononucleotide, no ligand.
Where [2] appears, read: ligand present: flavin mononucleotide, designed as: OFF switch for flavin mononucleotide.
Setting [3] is: designed as: ON switch for flavin mononucleotide, no ligand.
The mark [4] stands for this setting: ligand present: flavin mononucleotide, designed as: ON switch for flavin mononucleotide.

Regarding “UUUCUCGUUGUGAGGAUAUCGUUUUUGUCUCGGAUCGAGAAGGCACAUGAGGAUCACCCAUGUUUGUUGUGGUU”, the “apparent Kd” value is, setting by setting: under setting [1], 85.1 nM; under setting [2], 103 nM.

“GUAGAGUAAGGAUAUGGUGAAUAGGAUAGAAUGGUUAGAAACCAGAAGGUACAUGAGGAUCACCCAUGUAAUGU”: the “apparent Kd” value reads like this: under setting [1], 21 nM; under setting [2], 21.1 nM.

As to “GAUGACAUGAGGAUCACCCAUGUGAUGGUUUGAGGUGGUUACAGAAGGGACGUAUAGUGGUGUGGUCAGGAUAUGUAGAAUCCU”, the “apparent Kd” value was 125 nM under setting [3] and 50.9 nM under setting [4].

On to “CUUCAGUCAGGAUAUGUUAAUCUCACCACUCGGCGAGCCGGACAGAAGGGACAUGAGGAUCACCCAUGUUAAAA”, for which the “apparent Kd” value runs as follows: under setting [1], 39.1 nM; under setting [2], 23.4 nM.

Regarding “CUGUUUAAAGUGAGGAUAUGAACCUAGAACCAGGAUUAGAAGGCACAUGAGGAUCACCCAUGUGGUUGGUUGGG”, the “apparent Kd” value runs as follows: under setting [1], 16.6 nM; under setting [2], 16.7 nM.

Take “GGAGAGGAAACAUGAGGAUCACCCAUGUGAGUGGUCCGAAUAUAGGAUAUCCACACGAGAAGUGUGGAGAAGGAUAACCUCUCC”: the “apparent Kd” value under setting [1] was determined as 73 nM and the “apparent Kd” value under setting [2] is 90.2 nM.

For the sequence “CUCAUGUGAGGAUAUCAGUAGUAAAAAAAUAAAAUUACUACUGAGAAGGCACAUGAGGAUCACCCAUGUGCCAA”, the “apparent Kd” value under setting [1] is 16.1 nM and the “apparent Kd” value under setting [2] amounted to 28.6 nM.

As to “UGUUGUAUUACAGGAUAUCUAGUAUUUUUAAUUAGAGAAGGGUAUUCACAUGAGGAUCACCCAUGUAUAUACGAGGAAGUUGUG”, the “apparent Kd” value is, setting by setting: under setting [3], 43.3 nM; under setting [4], 43.1 nM.

On to “GGCGUGUUAGGAUAUCGCGGCGGCGGCGUUUGUUGUUGUUGUGAGAAGGAACAUGAGGAUCACCCAUGUAUGCC”, for which the “apparent Kd” value is, setting by setting: under setting [1], 34.8 nM; under setting [2], 55 nM.

Regarding “UGAUCUUGGGUCAGGAUAUGCUGGUAUUUUUGCCAGCAGAAGGGACAUGAGGAUCACCCAUGUUCUUGGUUUUU”, the “apparent Kd” value runs as follows: under setting [1], 11.7 nM; under setting [2], 14.9 nM.

“CACCGUUAACUAGGAUAUAGUACAUGAGGAUCACCCAUGUAAUAAAUGAGAAUUUCGGAUGUAUGCUAGAAGGAGUAAAUCGGC”: the “apparent Kd” value under setting [1] stood at 62.8 nM and the “apparent Kd” value under setting [2] was 64.4 nM.

For “CCUCACAGAGGAUAUACGUCCACUGAACCCAUGAGGUUGCCACAUGAGGAUCACCCAUGUAGAAGGCUGUGCUG”, the “apparent Kd” value under setting [1] was found to be 20.1 nM and the “apparent Kd” value under setting [2] was found to be 42.9 nM.

As for “CGGCCAUAUCGAGGAUAUAAGUCUAGGACAUGAGGAUCACCCAUGUAUGUCUUAGAAGGCGAUAUGGCCAGCCUGUUACAGGCA”, the “apparent Kd” value is, setting by setting: under setting [3], 28.9 nM; under setting [4], 5.83 nM.

Take “GAGUUUAAGUUUGUCACUUAGAGAGAGGAUAUGGAAAACUUGACAUGAGGAUCACCCAUGUAUAAUCAGAAGGCUCGAGUACGA”: the “apparent Kd” value by setting is: under setting [3], 12.1 nM; under setting [4], 7.33 nM.

Take “UUAUUCUAUAUAGGAUAUUGAUGUAAUUUAUUUCAAGAAGGAUAUACAUGAGGAUCACCCAUGUUGGAUAGGGUUAGUUUGUUU”: the “apparent Kd” value reads like this: under setting [3], 81.1 nM; under setting [4], 91.1 nM.

For “GUUACAUGAGGAUCACCCAUGUAUGUGUGGGAGUAAGUGUCUUAGGAUAUCUAUUAUUUAAUGUAAGAGAAGGAAGAUUGUUGU”, the “apparent Kd” value under setting [3] was determined as 113 nM and the “apparent Kd” value under setting [4] amounted to 124 nM.

Consider “CAAUUUAUGUCAGGAUAUACAAUACAAUGAUUAGUAGAAGGGAUUAAUACAUGAGGAUCACCCAUGUCAUGUGUCAUCGUAACC”, for which the “apparent Kd” value turned out to be 22.3 nM under setting [1] and 17.4 nM under setting [2].

For the sequence “UUAAUUAAUUAAUUGCAGUUACAUGAGGAUCACCCAUGUAUAUAGGAUAUCGUCAGGAAUACUGACGAGAAGGAUAUACUCUGC”, the “apparent Kd” value worked out at 21.6 nM under setting [1] and 26.7 nM under setting [2].

“AAUGGGCAGCAGAAGGCAUGUCUACGGACAUGAGGAUCACCCAUGUAGUGAAGCCGAAAGGCGCAUGAGGAUAUGCUGCCCUAA”: the “apparent Kd” value reads like this: under setting [3], 131 nM; under setting [4], 8.45 nM.

“GCGUUGAACGAGAAGGCCAAUACAUGAGGAUCACCCAUGUUAAGAUGUUUUGGAGGAUAUCGUACGCAUUCAAUAUUGCAACGC”: the “apparent Kd” value reads like this: under setting [1], 7.63 nM; under setting [2], 9.47 nM.

In the case of “UUGCCUCGGAACAUGAGGAUCACCCAUGUGCUGCGGGCAACGUAGGAUAUGAUGGUACGCUACCAUCAGAAGGAUGAUGGUACC”, the “apparent Kd” value is 4.98 nM under setting [3] and 5.29 nM under setting [4].

Regarding “UUAUUUUUACAGAAGGUUUAAUAAUAUGUAUGAGAAGGAUAUGUAACAUGAGGAUCACCCAUGUUUUAUUUAUAUGAGGAUCAU”, the “apparent Kd” value under setting [2] worked out at 9.31 nM.

Take “UGGUACAUCAUAGGAUAUCGUGUGUAAACAUGAGGAUCACCCAUGUCAUCCGAGAGUAUAUCGACCGAGAAGGGUGAUGUACCU”: the “apparent Kd” value is, setting by setting: under setting [3], 24.1 nM; under setting [4], 33.3 nM.

For “CACACAUGUGGAGGAUAUGUAGUUAACAUAAGCGCAGAAGGCCACAUGAGGAUCACCCAUGUCCGGCAUUAGCCGAUGUUGAUC”, the “apparent Kd” value was 108 nM under setting [1] and 397 nM under setting [2].

On to “AAGAAACAUGAGGAUCACCCAUGUCGAGAGAGACGAGGAUAUCUGAAUCGAUUAGAUUACGGAGAAGGCGUGAAAA”, for which the “apparent Kd” value is 29.4 nM under setting [3] and 23.4 nM under setting [4].

“UCGGCGCGAGGAUAUGCGGUUGCUUGGUAGGGUCGGAGCGUACAUGAGGAUCACCCAUGUAGAAGGCGCGCCGC”: the “apparent Kd” value came to 18.8 nM under setting [1] and 25 nM under setting [2].

For the sequence “CUUUCAUUUUAGGAUAUCGAGUUGGCGAUAGCUCGAGAAGGGAAUACAUGAGGAUCACCCAUGUCGGGUCACGU”, the “apparent Kd” value is, setting by setting: under setting [1], 177 nM; under setting [2], 173 nM.

As to “AACUGACGACGUCAGUUGCGUAGGCAGGAUAUACAUGAGGAUCACCCAUGUGCAUGAUGCUACGAGUAGAAGGGCCGAGGCGAU”, the “apparent Kd” value under setting [1] is 6.15 nM and the “apparent Kd” value under setting [2] was determined as 11.2 nM.

Take “AUGAAGUCAGGAUAUGCCACGUAAAGCCAUGGCUUUGGAGUGUAGAAGGGACAUGAGGAUCACCCAUGUUGUCC”: the “apparent Kd” value worked out at 30.9 nM under setting [1] and 32.2 nM under setting [2].

As for “AGCUGUGGCCGAGGAUAUCUAUCCAAUAAAACCGAAAUAUAAUCGGACAUGAGGAUCACCCAUGUAGAGAAGGCGGUCUCAGCA”, the “apparent Kd” value is, setting by setting: under setting [1], 22.4 nM; under setting [2], 30.5 nM.

For “CAGCUGAAAGUCAGGAUAUCUAGAGCUUCGGCUCUAGAGAAGGGACAUGAGGAUCACCCAUGUGGUCACAGCUG”, the “apparent Kd” value is 1420 nM under setting [1] and 149 nM under setting [2].

With “UUGAGGUCAGGAUAUGCAUGGCGGGACUUGCGUCGUGGCGUGGAGAAGGGACAUGAGGAUCACCCAUGUGGAGU”, the “apparent Kd” value by setting is: under setting [1], 93.1 nM; under setting [2], 53.4 nM.

In the case of “GUAGCAUACGGAGGAUAUUCAUACCGGAAACGGACAUGAGGAUCACCCAUGUGGCGAAAGCCUUGGGAGAAGGCCGUAUGCUAC”, the “apparent Kd” value under setting [3] turned out to be 671 nM and the “apparent Kd” value under setting [4] came to 21.9 nM.

With “GCCAGGCAUGUAGGAUAUCCAUUGCGUCGCGUUGGAGAAGGGCAGCACACAUGAGGAUCACCCAUGUGGUCACCCAUGUAGUGU”, the “apparent Kd” value was found to be 612 nM under setting [1] and 594 nM under setting [2].

For “AAAAAACAUGAGGAUCACCCAUGUCGAAAGACGUGAGGAUAUGUACAGACUUCGGUCUGUACAGAAGGCAUGUCAA”, the “apparent Kd” value by setting is: under setting [3], 94 nM; under setting [4], 20.2 nM.

In the case of “AUCUAGUCAGGAUAUCGUACAAUAUGGAAAACAUAGAGGUACGAGAAGGGACAUGAGGAUCACCCAUGUAAAAC”, the “apparent Kd” value runs as follows: under setting [1], 36.2 nM; under setting [2], 38 nM.

Regarding “GCCGUACAUGAGGAUCACCCAUGUCAGGAUAUUUAGCACUCGGAAUUUCCGAGAGGUCAAAGAAGGGACAUUGC”, the “apparent Kd” value under setting [1] is 17.5 nM and the “apparent Kd” value under setting [2] stood at 26.9 nM.

For “UGAUAGCACAGAGGAUAUGCGUAGUGUUAUCUCUACAUGAGGAUCACCCAUGUAGAAGGCUGUGCUAUCUAAGUCGGAAACGAU”, the “apparent Kd” value is, setting by setting: under setting [1], 6.19 nM; under setting [2], 9.86 nM.

Take “CCGGAAAUAGAGGAUAUAGGACUGGAUACAGUCCUAGAAGGCUAUACAUGAGGAUCACCCAUGUGUCCUACCGG”: the “apparent Kd” value by setting is: under setting [1], 15.7 nM; under setting [2], 44 nM.

For the sequence “GGAAUACAUGAGGAUCACCCAUGUAAGGAUAUGCUGAUUAAAUUGGAUUAAUUAUGCAGCAGAAGGUACAAAAG”, the “apparent Kd” value is, setting by setting: under setting [1], 78.7 nM; under setting [2], 79.6 nM.

On to “CAUUAAUUCAUUAUAGUUAUUAUACAGGAUAUGUUACAUGAGGAUCACCCAUGUUUUCAUGGUAAACAGAAGGGUAUAUCAAGU”, for which the “apparent Kd” value is, setting by setting: under setting [1], 124 nM; under setting [2], 232 nM.

With “GGGUUUGGAGGAUAUACAUGAGGAUCACCCAUGUAGGGCCCGGGUAUUCCCGGGCCCUGUAGAAGGCCGGGCCC”, the “apparent Kd” value was 14.1 nM under setting [1] and 16.5 nM under setting [2].

Take “ACAUGCAUAGCGAUAUGAUCGAGAGAUCAUGUCGCUAAAUUUAGAAGGACAUGAGGAUCACCCAUGUAGGAUAUGGGAGCAUGG”: the “apparent Kd” value amounted to 42.8 nM under setting [3] and 10.3 nM under setting [4].

In the case of “UUGGGAUGCAAGAAGGGUGACAUGAGGAUCACCCAUGUGUUGUGAAGUCUCGAGAUUUUAUGACCAUAGGAUAUUGCACCGAAC”, the “apparent Kd” value under setting [3] came to 31.6 nM and the “apparent Kd” value under setting [4] came to 21.6 nM.

In the case of “CAUUAAUUCAUUAUAGUAAUUAUACAGGAUAUGUAACAUGAGGAUCACCCAUGUAUUCUUGGUUAACAGAAGGGUAUUACAAGU”, the “apparent Kd” value by setting is: under setting [1], 16.5 nM; under setting [2], 28.4 nM.

As for “AAAACAUGAGGAUCACCCAUGUAAAGAUCGGUCGAUCAAGGUGAGGAUAUACAAAACUUGAUGGAGUAGAAGGCACUGGGUUGA”, the “apparent Kd” value by setting is: under setting [3], 384 nM; under setting [4], 201 nM.

As to “GUCAGCUCGUGAGGAUAUACAAAACUGCUUCGGCAGUGUAUUAAGAUCACAUGAGGAUCACCCAUGUAGAAGGCACGAGCUGAU”, the “apparent Kd” value runs as follows: under setting [1], 8.71 nM; under setting [2], 82.3 nM.

With “UGCCAGGAGGAGAAGGGAGCACAUGAGGAUCACCCAUGUGGUCCGGGCUGCUCAGGAUAUCCUAACUGUACGCAUUACUACGAA”, the “apparent Kd” value is, setting by setting: under setting [1], 119 nM; under setting [2], 23.2 nM.
